Results taken from ChEMBL document CHEMBL4480390, “Cink4T, a quinazolinone-based dual inhibitor of Cdk4 and tubulin polymerization, identified via ligand-based virtual screening, for efficient anticancer therapy” (Eur J Med Chem, 2019).
Calls of active or inactive are those of the source. The calls are words filed in the database; no cut-off is given here.

Tests used:
Calu-1 [1] = experiment: Cell cycle arrest in human Calu1 cells assessed as increase in accumulation at S phase at 0.9 uM treated 18 hrs post serum-starvation measured after 18 hrs in presence of fresh medium containing FBS by propidium iodide staining based flow cytometry relative to control; assay type: functional
[2] = target: Cyclin-dependent kinase 4/cyclin D1 (Homo sapiens) (UniProt P11802+P24385); experiment: Inhibition of CDK4/cyclin D1 in human T47D cells assessed as reduction in phosphorylation of pRb at Ser807/11 residues at 1.5 uM measured after 18 hrs by Western blot analysis; assay type: cell-based
Summary of the method: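 T47D cells left untreated or treated 18 h at 0.75 or 1.5 µM. Western blots probed with phospho-specific pRb antibodies (Ser780, Ser795, Ser807/811) and a total-pRb antibody; HRP-conjugated secondary for detection.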

T47D [3] = experiment: Cell cycle arrest in human T47D cells assessed as accumulation at G0/G1 phase at 1.5 uM treated 18 hrs post serum-starvation measured after 18 hrs in presence of fresh medium containing FBS by propidium iodide staining based flow cytometry (reference value: 60.3%); assay type: functional
T47D [4] = experiment: Cell cycle arrest in human T47D cells assessed as increase in accumulation at S phase at 1.5 uM treated 18 hrs post serum-starvation measured after 18 hrs in presence of fresh medium containing FBS by propidium iodide staining based flow cytometry relative to control; assay type: functional
MDA-MB-468 [5] = experiment: Cell cycle arrest in human MDA-MB-468 cells assessed as accumulation at sub-G1 phase at 22 uM measured after 18 hrs by propidium iodide staining based flow cytometry relative to control; assay type: functional
T47D [6] = experiment: Cell cycle arrest in human T47D cells assessed as accumulation at sub-G1 phase at 0.75 uM measured after 18 hrs by propidium iodide staining based flow cytometry relative to control; assay type: functional
MDA-MB-468 [7] = experiment: cells; details: Homo sapiens, MDA-MB-468, 72 h
T47D [8] = experiment: Cell cycle arrest in human T47D cells assessed as increase in accumulation at S phase at 0.75 uM treated 18 hrs post serum-starvation measured after 18 hrs in presence of fresh medium containing FBS by propidium iodide staining based flow cytometry relative to control; assay type: functional
T47D [9] = experiment: cells; details: Homo sapiens, 72 h
A549 [10] = experiment: Cell cycle arrest in human A549 cells assessed as ratio of G1 to S phase at 0.8 uM measured after 18 hrs by propidium iodide staining based flow cytometry (reference value: 2.7); assay type: functional
MDA-MB-468 [11] = experiment: Cell cycle arrest in human MDA-MB-468 cells assessed as ratio of G1 to S phase at 22 uM measured after 18 hrs by propidium iodide staining based flow cytometry (reference value: 2.17); assay type: functional
T47D [12] = experiment: Cell cycle arrest in human T47D cells assessed as accumulation at sub-G1 phase at 1.5 uM treated 18 hrs post serum-starvation measured after 18 hrs in presence of fresh medium containing FBS by propidium iodide staining based flow cytometry relative to control; assay type: functional
CDK2/Cyclin A2 = CDK2/Cyclin A2 (Homo sapiens, UniProt P24941); experiment: Inhibition of human full length N-terminal GST-fused CDK2 (M1 to L298 residues)/human full length Cyclin-A2 (M1 to L432 residues) expressed in Sf9 cells using histone H1 as substrate measured after 1 hr by ADP-glo luminescence assay
A549 [13] = experiment: Effect on CDK1 expression in human A549 cells at 0.8 to 1.6 uM measured after 18 hrs by Western blot analysis; assay type: functional, cell-based
T47D [14] = experiment: Cell cycle arrest in human T47D cells assessed as accumulation at sub-G1 phase at 1.5 uM measured after 18 hrs by propidium iodide staining based flow cytometry relative to control; assay type: functional
A549 [15] = experiment: Cell cycle arrest in human A549 cells assessed as accumulation at S phase at 0.8 uM treated 32 hrs post mimosine addition measured after 18 hrs in presence of fresh medium by propidium iodide staining based flow cytometry (reference value: 23%); assay type: functional
Calu-1 [16] = experiment: cells; details: Homo sapiens, Calu-1, 72 h
T47D [17] = experiment: Cell cycle arrest in human T47D cells assessed as ratio of G1 to S phase at 0.75 uM measured after 18 hrs by propidium iodide staining based flow cytometry (reference value: 2.65); assay type: functional
[18] = target: Cyclin-dependent kinase 4/cyclin D1 (Homo sapiens, UniProt P11802); experiment: Inhibition of recombinant human N-terminal GST-tagged CDK4 (S4 to E303 residues)/Cyclin D1 (Q4 to I295 residues) expressed in sf9 cells using RBCTF as substrate measured after 1 hr by ADP-glo luminescence assay
Sequence of Cyclin-dependent kinase 4/cyclin D1 (P11802 whole entry, the tested form may be a part): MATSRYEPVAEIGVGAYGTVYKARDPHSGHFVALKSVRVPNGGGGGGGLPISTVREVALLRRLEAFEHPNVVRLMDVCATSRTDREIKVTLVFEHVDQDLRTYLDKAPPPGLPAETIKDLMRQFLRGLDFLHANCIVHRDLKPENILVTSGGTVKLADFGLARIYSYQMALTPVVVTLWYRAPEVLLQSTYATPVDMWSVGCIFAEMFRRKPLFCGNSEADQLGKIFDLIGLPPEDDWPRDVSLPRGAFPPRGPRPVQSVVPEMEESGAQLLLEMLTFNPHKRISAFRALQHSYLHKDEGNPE
Sequence of Cyclin-dependent kinase 4/cyclin D1 (P24385 whole entry, further chain, the tested form may be a part): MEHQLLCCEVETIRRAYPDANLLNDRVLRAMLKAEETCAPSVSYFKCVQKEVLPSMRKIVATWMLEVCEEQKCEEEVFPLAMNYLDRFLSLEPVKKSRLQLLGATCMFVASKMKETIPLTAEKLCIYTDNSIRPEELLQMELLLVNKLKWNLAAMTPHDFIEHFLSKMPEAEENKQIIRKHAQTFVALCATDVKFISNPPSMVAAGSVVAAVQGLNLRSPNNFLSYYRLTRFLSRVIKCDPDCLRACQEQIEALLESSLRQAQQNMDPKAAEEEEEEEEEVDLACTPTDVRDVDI
Summary of the method: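 ADP-Glo luminescence assay of Cdk4–cyclin D1 with RBCTF substrate, 200 ng enzyme, ATP 125 µM (2.5x working mix), Tris/MgCl2/BSA/DTT/MnCl2 buffer, 1 h at 21°C, then two 40-min reagent steps. IC50 from a four-parameter variable-slope sigmoidal fit of inhibition against concentration; mean ± SD from three independent experiments.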

Calu-1 [19] = experiment: Cell cycle arrest in human Calu1 cells assessed as accumulation at G0/G1 phase at 1.8 uM treated 18 hrs post serum-starvation measured after 18 hrs in presence of fresh medium containing FBS by propidium iodide staining based flow cytometry (reference value: 69.2%); assay type: functional
Tubulin (Sus scrofa) = Tubulin (Sus scrofa) (UniProt P02554+P02550); experiment: Inhibition of porcine tubulin polymerization at 5 uM incubated for 1 min by fluorescence based assay; assay type: protein assay
Sequence of Tubulin (Sus scrofa) (P02550 whole entry, looked up): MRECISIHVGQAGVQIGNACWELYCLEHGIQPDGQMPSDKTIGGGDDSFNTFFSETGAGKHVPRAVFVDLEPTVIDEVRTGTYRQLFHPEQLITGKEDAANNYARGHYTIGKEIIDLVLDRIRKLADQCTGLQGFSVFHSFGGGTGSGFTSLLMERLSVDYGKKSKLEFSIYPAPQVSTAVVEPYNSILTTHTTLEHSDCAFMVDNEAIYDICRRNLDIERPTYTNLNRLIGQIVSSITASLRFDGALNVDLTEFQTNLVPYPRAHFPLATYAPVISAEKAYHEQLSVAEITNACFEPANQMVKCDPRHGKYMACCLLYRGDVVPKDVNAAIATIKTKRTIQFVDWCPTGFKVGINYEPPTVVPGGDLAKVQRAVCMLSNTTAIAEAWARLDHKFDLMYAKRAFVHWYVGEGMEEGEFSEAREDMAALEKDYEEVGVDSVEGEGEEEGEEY
Sequence of Tubulin (Sus scrofa) (P02554 whole entry, looked up): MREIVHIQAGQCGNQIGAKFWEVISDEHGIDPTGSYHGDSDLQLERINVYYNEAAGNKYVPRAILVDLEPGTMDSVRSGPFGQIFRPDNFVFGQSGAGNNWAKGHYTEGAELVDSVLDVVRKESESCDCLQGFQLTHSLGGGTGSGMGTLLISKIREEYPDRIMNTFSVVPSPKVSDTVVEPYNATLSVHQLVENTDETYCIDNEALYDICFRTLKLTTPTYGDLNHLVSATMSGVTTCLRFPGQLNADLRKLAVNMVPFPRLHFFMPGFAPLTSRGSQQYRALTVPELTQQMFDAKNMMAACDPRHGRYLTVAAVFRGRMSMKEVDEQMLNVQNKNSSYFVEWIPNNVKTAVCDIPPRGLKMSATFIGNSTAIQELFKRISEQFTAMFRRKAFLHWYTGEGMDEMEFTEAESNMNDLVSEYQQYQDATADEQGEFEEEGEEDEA
Summary of the method: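 Compounds added from 10x stocks in duplicate and warmed at 37°C ≤1 min. Ice-cold tubulin pre-mix then added. Fluorescent reporter read at ex 360/em 460 nm for 60 min. Paclitaxel served as enhancer control, CaCl2 as inhibitor control.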

Cytochrome P450 1B1 = target: T1, Cytochrome P450 1B1 (Homo sapiens, UniProt Q16678); experiment: Inhibition of recombinant human CYP1B1 expressed in baker's yeast-derived microsomes using 7-ethoxyresorufin as substrate by fluorescence assay
T1 sequence (Q16678 whole entry): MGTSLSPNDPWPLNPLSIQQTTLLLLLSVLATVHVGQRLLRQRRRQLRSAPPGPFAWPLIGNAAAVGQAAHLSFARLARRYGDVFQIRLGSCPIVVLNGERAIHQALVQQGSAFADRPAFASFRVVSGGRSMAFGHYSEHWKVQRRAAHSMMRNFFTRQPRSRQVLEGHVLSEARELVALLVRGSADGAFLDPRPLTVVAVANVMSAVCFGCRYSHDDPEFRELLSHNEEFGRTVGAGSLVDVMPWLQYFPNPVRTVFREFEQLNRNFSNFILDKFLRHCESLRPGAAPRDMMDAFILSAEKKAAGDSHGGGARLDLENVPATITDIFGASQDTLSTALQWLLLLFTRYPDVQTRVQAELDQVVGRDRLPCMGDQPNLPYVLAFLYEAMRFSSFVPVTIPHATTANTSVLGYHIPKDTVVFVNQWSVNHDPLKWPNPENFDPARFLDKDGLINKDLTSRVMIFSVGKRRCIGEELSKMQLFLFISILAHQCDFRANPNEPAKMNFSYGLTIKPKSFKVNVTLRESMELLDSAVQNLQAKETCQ

A549 [20] = experiment: Cell cycle arrest in human A549 cells assessed as ratio of G1 to S phase at 1.6 uM measured after 18 hrs by propidium iodide staining based flow cytometry (reference value: 2.7); assay type: functional

inhibition [2]: Active | EC50 (MDA-MB-468 [7]): 10800 nM | EC50 (T47D [9]): 750 nM | IC50 (CDK2/Cyclin A2): > 100000 nM | EC50 (Calu-1 [16]): 900 nM | IC50 [18]: 470 nM | inhibition (Tubulin (Sus scrofa)): Active | IC50 (Cytochrome P450 1B1): > 5000 nM
SMILES: O=C(COc1ccc(-c2nc3ccccc3c(=O)[nH]2)cc1)Nc1cccc(Cl)c1
Activity (Calu-1 [1]): 0.7% | Activity (T47D [3]): 68.1% | Activity (T47D [4]): 5.3% | Activity (MDA-MB-468 [5]): 0% | Activity (T47D [6]): 0% | Activity (T47D [8]): 2.13% | Ratio (A549 [10]): 6.5 | Ratio (MDA-MB-468 [11]): 3.15 | Activity (T47D [12]): 18.6% | Activity (A549 [13]): inactive | Activity (T47D [14]): 20% | Activity (A549 [15]): 24% | Ratio (T47D [17]): 22 | Activity (Calu-1 [19]): 88% | Ratio (A549 [20]): 0.75
